Assay results taken from ChEMBL document CHEMBL2331200, “Synthesis and bioevaluation of [(18)F]4-fluoro-m-hydroxyphenethylguanidine ([(18)F]4F-MHPG): a novel radiotracer for quantitative PET studies of cardiac sympathetic innervation” (Bioorg Med Chem Lett, 2013).

Experiments:
[1] = Biodistribution in iv dosed rhesus monkey liver; format: ADME, organism-based, Macaca mulatta; details: in vivo
Outline: (§1)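 Dynamic PET imaging of a single nonhuman primate after injection of the 18F tracer. Regional heart, liver and lung activity was read from the images. Heart-to-blood activity ratios were taken at 80–90 min post-injection.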

[2] = Biodistribution in iv dosed rhesus monkey lungs; format: ADME, organism-based, Macaca mulatta, Lung; details: in vivo; outline: as §1
[3] = Biodistribution in iv dosed rhesus monkey heart; format: ADME, organism-based, Macaca mulatta; details: in vivo; outline: as §1
[4] = Biodistribution in iv dosed rhesus monkey left ventricle; format: ADME, organism-based, Macaca mulatta, Heart left ventricle; details: in vivo; outline: as §1
Heart = test: Drug uptake in rat heart assessed as neuronal uptake rate per gram of wet weight after 10 mins constant infusion measured up to 140 mins; format: ADME, tissue-based; details: ex_vivo
Outline: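 Isolated working rat heart with uptake-2 blocked by 54 μM corticosterone in the perfusion buffer. Radiotracer was infused for 10 min at constant perfusate concentration to give the neuronal uptake rate Kup (ml/min/g wet).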

Drug uptake [2] | Drug uptake [3] | Drug uptake [4] | SMILES | Drug uptake [1] | Drug uptake (Heart) [mL/min/g]
 |  |  | C[C@H](N[11CH3])[C@H](O)c1cccc(O)c1 | Active | 
Not Active | Active | Active | N=C(N)NCCc1ccc([18F])c(O)c1 | Active | 
 |  |  | N=C(N)NCc1ccc([18F])cc1 |  | 1.2
 |  |  | N=C(N)NCc1cccc([123I])c1 [IOBENGUANE I 123] | Active | 
